Usually EC50 stands for the concentration that produces a half-maximal response. Lower therefore signals higher potency in that assay.

Where only a bound is given, the exact number is not on record here.

EC50 data for one molecule are collected here from ChEMBL document CHEMBL1142195, “A novel nonnucleoside analogue that inhibits human immunodeficiency virus type 1 isolates resistant to current nonnucleoside reverse transcriptase inhibitors” (Antimicrob Agents Chemother, 2007).

Format in all cases: functional, organism-based
In assay [1] the test system is Human immunodeficiency virus 1. Nature of the assay: Antiviral activity against HIV1 isolate with RT K103N-V108I-P225H mutation. In outline: (§1)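 VSV-G-pseudotyped pNL4-3.Luc.R−E− molecular clones carrying the RT mutations, single-round infection of HeLa-JC53 cells (15,000/well) at MOI 0.03. Compounds serially diluted 1:4 in DMSO then in phenol red-free DMEM with 2% FBS, final DMSO 0.2%. Incubated 48 h at 37°C, 5% CO2. Luciferase read-out by chemiluminescence gives the EC50. Fold change is relative to wt virus, mean of two tests.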

Assay [2] deals with Human immunodeficiency virus 1. Nature of the assay: Antiviral activity against HIV1 isolate with RT K103N-F227L mutation. In outline:
as §1

In assay [3] the test system is Human immunodeficiency virus 1. Nature of the assay: Antiviral activity against HIV1 isolate V106I-Y188L mutant.
Assay [4] relates to Human immunodeficiency virus 1. Nature of the assay: Antiviral activity against HIV1 isolate with RT G190A mutation. The essentials: as §1
Assay [5] relates to Human immunodeficiency virus 1. Nature of the assay: Antiviral activity against HIV1 isolate with RT K103N-Y188L mutation. The essentials: as §1
Assay [6] deals with Human immunodeficiency virus 1. Briefly: Antiviral activity against HIV1 isolate with RT K103N-K101Q-P225H mutation. The essentials:
as §1

Assay [7] concerns Human immunodeficiency virus 1. Nature of the assay: Antiviral activity against HIV1 isolate with RT K103N-V108I-A98G mutation. The essentials:
as §1

Assay [8] has as its system Human immunodeficiency virus 1. Nature of the assay: Antiviral activity against HIV1 isolate with RT A98G mutation. In outline:
as §1

The subject of assay [9] is Human immunodeficiency virus 1. Nature of the assay: Antiviral activity against HIV1 isolate with RT V106I mutation. In outline:
as §1

For assay [10], the system named is Human immunodeficiency virus 1. Briefly: Antiviral activity against HIV1 isolate with RT Y181C mutation. In outline:
as §1

The test system of assay [11] is Human immunodeficiency virus 1. Briefly: Antiviral activity against wild type HIV1.
Assay [12] deals with Human immunodeficiency virus 1. Nature of the assay: Antiviral activity against HIV1 isolate with RT K103N mutation. The essentials: as §1
Assay [13] deals with Human immunodeficiency virus 1. Nature of the assay: Antiviral activity against HIV1 isolate with RT K103N-Y181C mutation. The essentials:
as §1

For assay [14], the system named is Human immunodeficiency virus 1. Briefly: Antiviral activity against HIV1 isolate with RT K103N-P225H mutation. In outline:
as §1

Assay [15] relates to Human immunodeficiency virus 1. Nature of the assay: Antiviral activity against HIV1 isolate with RT K103N-V108I mutation. In outline:
as §1

The subject of assay [16] is Human immunodeficiency virus 1. Briefly: Antiviral activity against HIV1 isolate with RT K103N-K101Q mutation. In outline: as §1
Assay [17] relates to Human immunodeficiency virus 1. Nature of the assay: Antiviral activity against HIV1 isolate with RT K103N-L100I mutation. In outline:
as §1

For assay [18], the system named is Human immunodeficiency virus 1. Briefly: Antiviral activity against HIV1 isolate with RT G190S mutation. The essentials:
as §1

The test system of assay [19] is Human immunodeficiency virus 1. Nature of the assay: Antiviral activity against HIV1 isolate with RT Y188L mutation. The essentials: as §1
Assay [20] deals with Human immunodeficiency virus 1. Nature of the assay: Antiviral activity against HIV1 isolate with RT K101E mutant. In outline: as §1

`O=C1Nc2ccc(Cl)cc2[C@@](C#CC2CC2)(C(F)(F)F)O1` [EFAVIRENZ]: the EC50 is 77.1 nM in [1]; 2.26 nM in assay [2]; 136 nM in [3]; 0.48 nM in [4]; over 2500 nM in [5]; 78.4 nM in assay [6]. Further, the EC50 was 67.9 nM in assay [7]; 0.64 nM in assay [8]; 0.27 nM in assay [9]; 0.33 nM in assay [10]; 0.17 nM in [11]; 2.73 nM in assay [12]. Besides, the EC50 in [13] is 4.24 nM; in [14] it was 34.9 nM; in assay [15], 8.63 nM; in assay [16], 12.7 nM; in assay [17], 258 nM; in assay [18], 14.3 nM. The concentration for a half-maximal effect (EC50) in [19] was found to be 24.4 nM; in assay [20], 0.74 nM.
